Measured values taken from ChEMBL document CHEMBL1629474, “Massive screening yields novel and selective Trypanosoma cruzi triosephosphate isomerase dimer-interface-irreversible inhibitors with anti-trypanosomal activity” (Eur J Med Chem, 2010).
Active and inactive are the calls of the source. No rule for the calls is given here.

What was measured:
[1] = Selectivity for Trypanosoma cruzi triosephosphate isomerase over human triosephosphate isomerase
[2] = system: Trypanosoma cruzi; assay: Antiparasitic activity against Trypanosoma cruzi T2 epimastigotes assessed as growth inhibition at 25 uM after 5 days; format: functional; settings: for inhibition of growth at 25 µM: T2, 120 h, read-out: GI
Outline: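 Late-log epimastigotes were grown axenically at 28 °C in BHI-tryptose with 5% fetal calf serum and seeded at 2×10^6/mL in medium containing compound (DMSO stock; final DMSO ≤1%, 1% DMSO control). Growth was read as A590 at day 0 and day 5. Inhibition = {1 − [(Ap − A0p)/(Ac − A0c)]} × 100. Means of two experiments.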

[3] = biological target: Triosephosphate isomerase, glycosomal (Trypanosoma cruzi) (UniProt P52270); assay: Inhibition of Trypanosoma cruzi triosephosphate isomerase at 100 uM after 2 hrs
Triosephosphate isomerase, glycosomal (Trypanosoma cruzi), sequence (P52270 whole entry): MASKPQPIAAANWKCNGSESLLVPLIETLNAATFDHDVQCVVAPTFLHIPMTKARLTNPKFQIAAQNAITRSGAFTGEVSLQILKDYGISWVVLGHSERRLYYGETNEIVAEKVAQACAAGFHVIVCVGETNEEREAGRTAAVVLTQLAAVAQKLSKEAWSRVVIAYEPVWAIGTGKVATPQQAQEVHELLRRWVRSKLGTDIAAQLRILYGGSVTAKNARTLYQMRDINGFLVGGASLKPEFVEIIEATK
Outline: (§1)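 Recombinant E. coli-expressed enzyme, dialyzed into 100 mM triethanolamine/10 mM EDTA pH 7.4, was incubated with compound (DMSO stock) in 100 mM triethanolamine, 10 mM EDTA, pH 7.4, 10% DMSO at 36 °C for 2 h. An aliquot was then assayed for activity (glyceraldehyde 3-phosphate to dihydroxyacetone phosphate, α-glycerol phosphate dehydrogenase-coupled) with 5 ng enzyme. Irreversible inhibition was scored as loss of activity; means of two experiments.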

[4] = biological target: Triosephosphate isomerase, glycosomal (Trypanosoma cruzi) (UniProt P52270); assay: Inhibition of Trypanosoma cruzi triosephosphate isomerase at 400 uM after 2 hrs; outline: as §1
[5] = system: Trypanosoma cruzi; assay: Antiparasitic activity against Trypanosoma cruzi T2 epimastigotes assessed as growth inhibition; format: functional; settings: read-out: ID50 (the source's name)
Outline: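 Epimastigotes were cultured at 28 °C in BHI-tryptose plus 5% fetal calf serum and seeded at 2×10^6/mL with increasing compound concentrations (from DMSO stock; final DMSO ≤1%). Growth was followed as A590 against untreated controls. ID50 was the concentration halving absorbance relative to controls. Means of two experiments.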

[6] = biological target: Triosephosphate isomerase, glycosomal (Trypanosoma cruzi, UniProt P52270); assay: Inhibition of Trypanosoma cruzi triosephosphate isomerase after 2 hrs; outline: as §1
Triosephosphate isomerase, glycosomal, sequence (P52270 whole entry): as above

| Structure (SMILES) | Ratio [1] | inhibition [3] [%] | inhibition [4] [%] | IC50 [5] [µM] | IC50 [6] [µM] | Activity [2] | inhibition of growth at 25 µM [2] [%] |
| --- | --- | --- | --- | --- | --- | --- | --- |
| O=C1C(=Cc2ccc([N+](=O)[O-])cc2)C(=O)N(Cc2ccccc2)S(=O)(=O)N1Cc1ccccc1 | > 4 | 28 | 74 | – | – | Active | – |
| O=C1C(=Cc2ccc([N+](=O)[O-])cc2)C(=O)N(CCc2ccccc2)S(=O)(=O)N1CCc1ccccc1 | > 4 | 58 | 85 | – | – | Active | – |
| C/C(=C\c1ccc2c(c1)OCO2)[N+](=O)[O-] | > 4 | 55 | 74 | 5.1 | – | – | 100 |
| Nc1ccc(-c2ccccc2)cc1[N+](=O)[O-] | > 4 | 47 | 93 | – | – | – | – |
| O=C1C(=Cc2ccc([N+](=O)[O-])s2)C(=O)N(CCc2ccccc2)S(=O)(=O)N1CCc1ccccc1 | > 4 | 68 | 82 | – | – | Active | – |
| O=c1cc(-c2ccccc2)oc2ccccc12 [FLAVONE] | > 4 | 52 | 83 | > 25 | – | – | 19.1 |
| [O-][n+]1onc2ccc(/C=C/c3ccc4c(c3)OCO4)cc21 | > 4 | 21 | 70 | – | – | Active | – |
| C/C(=C\c1ccc(Br)cc1)[N+](=O)[O-] | > 4 | 0 | 95 | – | – | Active | – |
| Cc1ccc(-c2nsc(S(=O)(=O)c3ccc(C)cc3)n2)cc1 | > 4 | 57 | 78 | 5 | – | – | 100 |
| CC1=CC(=N/O)/C(=N\O)C=C1 | > 4 | 49 | 85 | 25 | – | – | 50 |
| CCOC(=O)c1nc(-c2cc(C(C)(C)C)c(O)c(C(C)(C)C)c2)ns1 | > 4 | 65 | 87 | – | – | Active | – |
| c1ccc(-c2nsc(-c3ccccc3)n2)cc1 | > 4 | 45 | 74 | 25 | – | – | 50 |
| C/C(=C\c1cccs1)[N+](=O)[O-] | > 4 | 53 | 95 | > 25 | – | – | 14.6 |
| CCCN(CCOCCn1nc(OCc2ccccc2)c2cc([N+](=O)[O-])ccc21)CCC(C)C1CC=C(C)CC1 (stereo unspecified) | > 4 | – | 0 | – | – | Active | – |
| O=C1C(=Cc2ccc([N+](=O)[O-])cc2)C(=O)N(C2CCCCC2)S(=O)(=O)N1C1CCCCC1 | > 4 | – | 51 | – | – | Active | – |
| O=C(/C=C/c1ccco1)N1CCN(C/C=C/c2ccccc2)CC1 | > 4 | – | 0 | – | – | Active | – |
| CCCN(CCCCCn1nc(OCc2ccccc2)c2cc([N+](=O)[O-])ccc21)CCC(C)C1CC=C(C)CC1 (stereo unspecified) | > 4 | – | 11 | – | – | Active | – |
| CCCCCCN1C(=O)C(=Cc2ccc([N+](=O)[O-])cc2)C(=O)N(CCCCCC)S1(=O)=O | > 4 | 26 | 98 | – | – | Active | – |
| Cc1nncnc1CC(c1ccc([N+](=O)[O-])cc1)[N+]1([O-])CCOCC1 (stereo unspecified) | > 4 | – | 38 | – | – | Active | – |
| O=Cc1ccc2no[n+]([O-])c2c1 | > 4 | – | 14 | – | – | Active | – |
| O=C1C(=Cc2ccc([N+](=O)[O-])s2)C(=O)N(Cc2ccccc2)S(=O)(=O)N1Cc1ccccc1 | > 4 | 84 | 77 | – | – | Active | – |
| O=S(=O)(NC1CCCCC1)NC1CCCCC1 | > 4 | – | 0 | – | – | Active | – |

More lines, main results first:

| Ratio [1] | inhibition [3] [%] | inhibition [4] [%] | IC50 [5] [µM] | IC50 [6] [µM] | Structure (SMILES) | Activity [2] | inhibition of growth at 25 µM [2] [%] |
| --- | --- | --- | --- | --- | --- | --- | --- |
| > 4 | 27 | 73 | – | – | [O-][n+]1onc2ccc(/C=C/c3cccs3)cc21 | Active | – |
| > 4 | 36 | 82 | – | – | NC(=O)N/N=C/c1ccc(OCc2ccc3no[n+]([O-])c3c2)cc1 | Active | – |
| > 4 | 20 | 82 | – | – | O=C(N/N=C/c1ccc([N+](=O)[O-])o1)Nc1cccc2ccccc12 | Active | – |
| > 4 | 0 | 100 | – | – | [O-][n+]1onc2ccc(/C=N/N=C/c3cc(Br)ccc3O)cc21 | Active | – |
| > 4 | 47 | 100 | – | – | O=C(N/N=C/C=C/c1ccc([N+](=O)[O-])o1)Nc1ccc2ccccc2c1 | Active | – |
| > 4 | – | 18 | 7.4 | – | O=C(Cn1ccnc1[N+](=O)[O-])NCc1ccccc1 [BENZNIDAZOLE] | Active | – |
| > 4 | 57 | 85 | – | – | NC(=S)N/N=C/c1ccc([N+](=O)[O-])o1 | Active | – |
| > 4 | 56 | 87 | > 25 | – | Cc1c(/C=N/NC(N)=S)no[n+]1[O-] | – | 24.7 |
| > 4 | 99 | 100 | 50 | 20 | NC1=NS(=O)(=O)N=C(N)C1=Cc1ccc([N+](=O)[O-])o1 | – | 22.2 |
| > 4 | 32 | 100 | – | – | O=C(N/N=C/c1ccc([N+](=O)[O-])o1)Nc1ccc2ccccc2c1 | Active | – |
| > 4 | 69 | 87 | > 25 | – | CCOC(=O)c1nc(-c2ccccc2)ns1 | – | 25 |
| > 4 | 17 | 0 | – | – | CCCCNC(=O)N/N=C/c1ccc([N+](=O)[O-])o1 | Active | – |
| > 4 | 76 | 100 | – | – | COc1ccc(CCNC(=O)N/N=C/c2ccc([N+](=O)[O-])o2)cc1OC | Active | – |
| > 4 | 75 | 100 | – | – | O=[N+]([O-])c1ccc(/C=C/C=N/NC(=S)Nc2ccccc2)o1 | Active | – |
| > 4 | 47 | 88 | – | – | [O-][n+]1onc2ccc(/C=C/Sc3ccc(F)cc3)cc21 | Active | – |
| > 4 | 25 | 100 | – | – | O=[N+]([O-])c1ccc(/C=N/NC(=S)Nc2ccccc2)s1 | Active | – |

| Ratio [1] | inhibition [3] [%] | inhibition [4] [%] | IC50 [5] [µM] | IC50 [6] [µM] | Structure (SMILES) | Activity [2] | inhibition of growth at 25 µM [2] [%] |
| --- | --- | --- | --- | --- | --- | --- | --- |
| > 4 | 45 | 72 | > 25 | – | [O-][n+]1onc(-c2ccccc2)c1CNc1cccc2ccccc12 | – | 24.7 |
| > 4 | 0 | 92 | – | – | Cc1c(CNc2ccc3ccccc3c2)no[n+]1[O-] | Active | – |
| > 4 | 13 | 80 | – | – | [O-][n+]1onc2ccc(/C=C/c3ccc4nonc4c3)cc21 | Active | – |
| > 4 | – | 2 | – | – | COC(=O)N/N=C/c1c(C)no[n+]1[O-] | Active | – |
| > 4 | 35 | 93 | – | – | O=S(=O)(c1ccccc1)c1no[n+]([O-])c1S(=O)(=O)c1ccccc1 | Active | – |
| > 4 | 82 | 71 | – | – | O=[N+]([O-])c1ccc(C=Cc2ccc3no[n+]([O-])c3c2)s1 | Active | – |
| > 4 | – | 3 | – | – | COC(=O)N/N=C/c1ccc2no[n+]([O-])c2c1 | Active | – |
| > 4 | – | 43 | – | – | CCCCCCNC(=O)N/N=C/c1ccc2no[n+]([O-])c2c1 | Active | – |
| > 4 | – | 2 | – | – | C=CCNC(=S)N/N=C/c1cccs1 | Active | – |
| > 4 | – | 5 | – | – | COCCNC(=O)N/N=C/c1ccc([N+](=O)[O-])o1 | Active | – |
| > 4 | – | 24 | – | – | [O-][n+]1onc2ccc(/C=N/N=C/c3ccccc3O)cc21 | Active | – |
| > 4 | – | 2 | – | – | CCCCNC(=O)N/N=C/c1c(C)no[n+]1[O-] | Active | – |
| > 4 | 45 | 75 | – | – | C=CCNC(=S)N/N=C\c1ccccc1OCc1ccc2no[n+]([O-])c2c1 | Active | – |
| > 4 | – | 27 | – | – | CCCCNC(=O)N/N=C/c1c(-c2ccccc2)no[n+]1[O-] | Active | – |
| > 4 | – | 23 | – | – | [O-][N+]1=c2ccc(Br)cc2=[N+]([O-])C12CCCC2 | Active | – |
